Compound activity (PubChem)
KCNK3 inh: human KCNK3 channel inhibition, primary screen; O14649; B-score at 10 µM; CHO-KCNK3 thallium flux, FluxOR fluorescence; active compounds read low; AID 602410; 340,000 tested, 0.84% active;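 active = B-score under library mean minus 4 SD, starting fluorescence ratio at most library mean plus 5 SD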;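 note: more negative B-score means stronger inhibition of thallium flux through KCNK3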
Target sequence (O14649 whole entry, looked up): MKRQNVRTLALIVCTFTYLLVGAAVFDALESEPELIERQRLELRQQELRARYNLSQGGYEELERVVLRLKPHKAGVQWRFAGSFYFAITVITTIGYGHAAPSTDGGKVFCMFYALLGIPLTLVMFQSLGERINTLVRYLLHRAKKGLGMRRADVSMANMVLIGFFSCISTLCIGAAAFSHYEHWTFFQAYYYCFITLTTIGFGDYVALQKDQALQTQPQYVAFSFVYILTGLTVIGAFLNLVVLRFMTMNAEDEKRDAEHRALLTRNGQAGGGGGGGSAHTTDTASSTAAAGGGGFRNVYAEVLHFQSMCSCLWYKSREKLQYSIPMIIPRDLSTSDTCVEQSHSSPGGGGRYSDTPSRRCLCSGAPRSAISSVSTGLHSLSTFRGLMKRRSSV
KCNK9 inh: inhibitors of human KCNK9 two-pore domain potassium channel; Q9NPC2; B-score at 10 µM; HEK293 KCNK9, FluxOR thallium flux fluorescence; active compounds read low; 310,000 tested, 1.2% active;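 active = ratio B-score over 3 SD below the library mean, with starting fluorescence within 5 SD of its mean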;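 note: negative B-score means less thallium flux so channel inhibition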
Kir21 block: Kir2.1 (mouse) channel inhibition; AID 1672; P35561; B-score at 10 µM; HEK293-Kir2.1, FluxOR thallium flux fluorescence; active compounds read low; 310,000 tested, 0.85% active;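 active = fluorescence ratio B-score at or below minus 3 SD of library scores, with starting-brightness B-score within 2 SD, cut at about -4.2 in these data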;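 note: channel flux triggered by added potassium and thallium sulfate stimulus; B-score of peak minus minimum fluorescence over baseline after thallium stimulus; more negative B-score means stronger Kir2.1 block with less thallium influx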
KCNQ1 act: human KCNQ1 channel potentiation or activation; P51787; CHO-K1 KCNQ1, thallium flux FluxOR fluorescence; active compounds read high; B-score at 10 µM; 310,000 tested, 0.35% active;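 active = fluorescence ratio B-score, a plate-corrected score, at least three library SD, with initial intensity B-score within 5 SD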
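Material: CHO-K1 cells stably expressing KCNQ1. Medium: assay buffer for compound exposure, DMSO matched across wells. Reagent: K+/Tl+ depolarizing stimulus. Compound dosing: single-concentration screen. Times: 37 °C overnight plating, 90-min dark dye load, 20-min compound pretreatment. Technique: FluxOR Tl+ flux fluorescence.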
KCNQ1 block: inhibitors of human KCNQ1 potassium channel; AID 2642; B-score at 10 µM; 310,000 tested, 1.3% active; CHO-K1 KCNQ1, FluxOR thallium flux fluorescence; active compounds read high; P51787;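 active = compounds whose thallium flux B-score, printed positive for inhibition, exceeds three library SD while starting fluorescence stays within three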;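 note: channel opened by potassium depolarization with thallium stimulus after 20 min compound exposure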
hERG rescue: shields human hERG channel from block by proarrhythmic agents. Q12809. CHO-hERG, FluxOR thallium flux, dofetilide IC70 present. activation (rescue from dofetilide block), less the hit threshold, % at 10 µM. 310,000 tested, 0.51% active;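 active = activation above the mean of controls blocked by dofetilide plus 5 SD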;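 note: thallium influx through hERG after potassium depolarization seen as dye fluorescence rise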
KCNK9 inh conf: confirmation of human KCNK9 potassium channel inhibitors; shares compounds with KCNK9 inh; HEK293 KCNK9 cells, FluxOR thallium flux fluorescence; inhibition, % at 10 µM; 4,900 tested, 43% active;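 active = thallium signal inhibited by more than 5 SD of the compound-free buffer control wells, on both duplicate plates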;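 note: 0% = assay buffer control wells without compound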
Kir21 sel: tests whether KCNK9 modulators also affect mouse Kir2.1; AID 492993; Kir2.1 cells, FluxOR thallium flux fluorescence; 4,900 tested, 4% active; inhibition, % at 10 µM; shares compounds with KCNK9 inh;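 active = thallium signal drop more than 5 SD beyond the mean of the no-compound control wells, seen in both duplicate plates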;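 note: signal is fluorescence rise after thallium addition divided by baseline fluorescence; plate controls were assay buffer only for no effect and full block by chlorpromazine control for full effect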
KCNK9 uninduced: non-induced cell nonspecific activity of KCNK9 modulators; shares compounds with KCNK9 inh; non-induced KCNK9-HEK293, FluxOR thallium flux; inhibition, % at 10 µM; 4,900 tested, 40% active; AID 492997;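 active = thallium signal drop beyond 5 SD of the untreated control mean, on both duplicate plates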;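 note: plate controls were buffer only IC0 wells for no effect and SID17386958 at its maximal inhibitory level for full effect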
Active calls of the source: *. Hits are enriched below; roughly 3.7% of the tested compounds scored in any of these assays.

Results for COc1ccc(Br)cc1[C@H]1[C@@H]2C=CCC[C@@]2(C)C(=O)N1Cc1ccccc1 ?
KCNK3 inh: inactive; KCNK9 inh: -15*; Kir21 block: 0.04; KCNQ1 act: inactive; KCNQ1 block: inactive; hERG rescue: -11; KCNK9 inh conf: 66%*; Kir21 sel: inactive; KCNK9 uninduced: 49%*

Results for CCCCc1ccc(NC(=O)CSc2nc(=O)n3cc(C)ccc3n2)cc1 ?
KCNK3 inh: inactive; KCNK9 inh: inactive; Kir21 block: 0.91; KCNQ1 act: inactive; KCNQ1 block: inactive; hERG rescue: -7

Results for CCOC(=O)c1c(NC(=O)COC(=O)CCNS(=O)(=O)c2ccccc2)sc(C(=O)NC)c1C ?
KCNK3 inh: inactive

Results for C=CCSc1nc2c(c(=N)n1CC=C)C1CCCC1S2 (stereo unspecified) ?
KCNK3 inh: inactive; KCNK9 inh: -18*; Kir21 block: -0.31; KCNQ1 act: inactive; KCNQ1 block: inactive; hERG rescue: -8; KCNK9 inh conf: inactive; Kir21 sel: inactive; KCNK9 uninduced: 36%*

What do the screens show for `COc1ccc(CNC(=O)CN(C(=O)CCC(=O)Nc2nccs2)c2cccc(C)c2)cc1`?
KCNK3 inh: inactive; KCNK9 inh: inactive; Kir21 block: 1.1; KCNQ1 act: inactive; KCNQ1 block: inactive; hERG rescue: -3

Results for CNc1nc(SCc2ccccc2Cl)nc2c1CCCC2 ?
KCNK3 inh: inactive; KCNK9 inh: -11*; Kir21 block: 3.5; KCNQ1 act: inactive; KCNQ1 block: inactive; hERG rescue: -8; KCNK9 inh conf: 28%*; Kir21 sel: inactive; KCNK9 uninduced: 38%*

Results for FC(F)(F)c1ccccc1CN1CCCC(N2CCN(c3ccccc3)CC2)C1 (stereo unspecified) ?
KCNK3 inh: inactive; KCNK9 inh: inactive; Kir21 block: -0.11; KCNQ1 act: inactive; KCNQ1 block: inactive; hERG rescue: -4; KCNK9 inh conf: inactive; Kir21 sel: inactive; KCNK9 uninduced: inactive

What do the screens show for `O=C(NCCNc1ccc([N+](=O)[O-])cc1C(F)(F)F)c1ccccc1F`?
KCNK3 inh: inactive; KCNK9 inh: inactive; Kir21 block: -1.3; KCNQ1 act: inactive; KCNQ1 block: inactive; hERG rescue: -6; KCNK9 inh conf: inactive; Kir21 sel: inactive; KCNK9 uninduced: inactive

How did COc1cc(OC)c(C(=O)NC23CC4CC(CC(C4)C2)C3)cc1OC do in these assays?
KCNK3 inh: inactive; KCNK9 inh: inactive; Kir21 block: 0.2; KCNQ1 act: inactive; KCNQ1 block: inactive; hERG rescue: -4

Results for CC(=O)OC1CC(C)(C)N(OC(=O)CCCN2C(=O)c3ccccc3C2=O)C(C)(C)C1 ?
KCNK3 inh: inactive; KCNK9 inh: inactive; Kir21 block: 1.8; KCNQ1 act: inactive; KCNQ1 block: inactive; hERG rescue: -6; KCNK9 inh conf: inactive; Kir21 sel: inactive; KCNK9 uninduced: inactive

Results for Cc1cc(C(=O)CSc2nnc(N)s2)c(C)n1Cc1cccs1 ?
KCNK3 inh: inactive; KCNK9 inh: inactive; Kir21 block: 0.73; KCNQ1 act: inactive; KCNQ1 block: inactive; hERG rescue: -9

Results for COc1cc(Cl)ccc1OCc1cc(C(=O)NCC(C)c2ccccc2)no1 (stereo unspecified) ?
KCNK3 inh: inactive; KCNK9 inh: inactive; Kir21 block: 0.1; KCNQ1 act: inactive; KCNQ1 block: inactive; hERG rescue: -8; KCNK9 inh conf: inactive; Kir21 sel: inactive; KCNK9 uninduced: inactive

What do the screens show for `CCOC(=O)c1c(-c2ccc(-c3ccccc3)cc2)csc1NC(=O)CNCCN(C)C`?
KCNK3 inh: inactive; KCNK9 inh: -10*; Kir21 block: -3.7; KCNQ1 act: inactive; KCNQ1 block: 6*; hERG rescue: -31; KCNK9 inh conf: 57%*; Kir21 sel: 32%*; KCNK9 uninduced: 29%*

What do the screens show for `CC(=O)c1ccc(NC(=O)CN2C(=O)NC3(CCc4ccccc43)C2=O)cc1` (stereo unspecified)?
KCNK3 inh: inactive

What do the screens show for `S=C(NCCc1ccccc1)N1CCN(Cc2ccc(Cl)c(Cl)c2)CC1`?
KCNK3 inh: inactive; KCNK9 inh: inactive; Kir21 block: 0.33; KCNQ1 act: inactive; KCNQ1 block: inactive; hERG rescue: -5; KCNK9 inh conf: inactive; Kir21 sel: inactive; KCNK9 uninduced: 25%*

Results for O=C(CCCSc1ccc(Cl)cc1)Nc1ccccc1O ?
KCNK3 inh: inactive; KCNK9 inh: inactive; Kir21 block: 0.01; KCNQ1 act: inactive; KCNQ1 block: 9*; hERG rescue: -14; KCNK9 inh conf: inactive; Kir21 sel: inactive; KCNK9 uninduced: inactive

How did CCCc1cc(-c2nc(-c3ccc(Br)cc3)cs2)ccn1 do in these assays?
KCNK3 inh: inactive; KCNK9 inh: -10*; Kir21 block: -0.06; KCNQ1 act: inactive; KCNQ1 block: inactive; hERG rescue: -6; KCNK9 inh conf: inactive; Kir21 sel: inactive; KCNK9 uninduced: 26%*

Results for O=C(COC(=O)Cc1c(F)cccc1Cl)NC1CCS(=O)(=O)C1 (stereo unspecified) ?
KCNK3 inh: inactive; KCNK9 inh: inactive; Kir21 block: 0.06; KCNQ1 act: inactive; KCNQ1 block: inactive; hERG rescue: -8

What do the screens show for `O=[N+]([O-])c1ccc(CSc2nnc(SCc3ccc(Cl)cc3)s2)cc1`?
KCNK3 inh: inactive; KCNK9 inh: -9.3*; Kir21 block: -0.49; KCNQ1 act: inactive; KCNQ1 block: inactive; hERG rescue: 0; KCNK9 inh conf: 45%*; Kir21 sel: inactive; KCNK9 uninduced: 46%*

What do the screens show for `O=C(c1cc(COc2c(F)cccc2F)on1)N1CCC(c2ccccc2Cl)C1` (stereo unspecified)?
KCNK3 inh: inactive; KCNK9 inh: inactive; Kir21 block: -0.03; KCNQ1 act: inactive; KCNQ1 block: inactive; hERG rescue: -11; KCNK9 inh conf: inactive; Kir21 sel: 43%*; KCNK9 uninduced: inactive

What do the screens show for `O=C(c1cc(COc2c(F)cccc2F)on1)N1CCC(c2ccccc2F)C1` (stereo unspecified)?
KCNK3 inh: inactive; KCNK9 inh: inactive; Kir21 block: 0.05; KCNQ1 act: inactive; KCNQ1 block: inactive; hERG rescue: -14; KCNK9 inh conf: inactive; Kir21 sel: inactive; KCNK9 uninduced: inactive
